HTRA1 inh: HTRA1 (human) protease inhibition; Q92743; recombinant HTRA1, FP-rhodamine activity-based probe, fluorescence polarization; inhibition, % at 5.96 µM; 340,000 tested, 0.5% active; AID 504803; in the data active = inhibition above about 36%
Target sequence (Q92743 whole entry, looked up): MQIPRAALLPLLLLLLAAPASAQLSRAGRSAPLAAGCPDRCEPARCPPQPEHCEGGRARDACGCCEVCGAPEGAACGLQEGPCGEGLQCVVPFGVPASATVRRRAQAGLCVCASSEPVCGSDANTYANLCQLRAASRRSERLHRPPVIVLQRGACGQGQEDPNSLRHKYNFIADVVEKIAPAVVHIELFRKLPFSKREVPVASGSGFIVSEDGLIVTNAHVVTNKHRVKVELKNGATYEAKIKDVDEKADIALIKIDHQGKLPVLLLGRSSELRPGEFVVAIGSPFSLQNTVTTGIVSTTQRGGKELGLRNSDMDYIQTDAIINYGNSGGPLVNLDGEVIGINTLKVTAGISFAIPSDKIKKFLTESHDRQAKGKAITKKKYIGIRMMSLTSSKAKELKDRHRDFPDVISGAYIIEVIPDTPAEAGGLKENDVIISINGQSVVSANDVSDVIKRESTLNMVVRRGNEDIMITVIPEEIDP
ABHD4 inh: ABHD4 (mouse) inhibition, primary FP screen | 370,000 tested, 0.54% active | inhibition, % at 8.92 µM | purified mABHD4, FP-Rh probe fluorescence polarization;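 active = inhibition exceeding the mean over every tested compound plus 3 SD, cut at about 30% in these data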
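assay system = mABHD4 protein | compound dosing = single nominal dose of 8.92 µM, 0.89% DMSO final | read-out basis = percent inhibition of probe binding, normalized to plate controls | schedule = Enzyme–compound pre-incubation 45 min, then probe 60 min, both 25 °C | detection = fluorescence polarization, excitation 525 nm, emission 598 nm, BODIPY TMR filters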
SIAE inh: inhibitors of human sialic acid acetylesterase SIAE; AID 1053197; inhibition, % at 9.66 µM; SIAE FP-Rh probe binding, fluorescence polarization; 370,000 tested, 0.69% active; Q9HAT2;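 active = inhibition above a cutoff: mean of compounds within the control limits plus 3 SD of those, cut at about 17% in these data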
PME-1 primary: blocks human protein phosphatase methylesterase 1; Q9Y570; recombinant PME-1, FP-Rh probe fluorescence polarization; inhibition, % at 5.9 µM; 320,000 tested, 0.53% active; AID 2130;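 active = inhibition above the campaign mean of all compounds plus 3 SD, cut at about 26% in these data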;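 note: competitive labeling of PME-1 active site by serine hydrolase directed probe; inhibitors block probe labeling so polarization falls and inhibition rises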
Fam108B inh: Fam108B inhibition, counter-screen for RBBP9 inhibitors. 300,000 tested, 0.33% active. recombinant Fam108B, FP-Rh probe fluorescence polarization. inhibition, % at 9.51 µM;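 active = inhibition above the screen mean inhibition plus 3 SD, computed separately per campaign, cut at about 18% in these data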;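 note: inhibitors lower polarization as less probe binds the enzyme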
TCR-CD3 inh: human TCR-CD3 binding inhibition. TAMRA-labeled TCR probe fluorescence, biochemical. inhibition, % at 9.4 µM. 360,000 tested, 0.37% active. AID 651800; in the data active = inhibition above about 19%;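 note: recombinant mutant TCR 2C K166C tagged with TAMRA read by polarization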
HTRA1 inh conf: HTRA1 (human) inhibition, confirmation; shares compounds with HTRA1 inh; recombinant HTRA1, FP-rhodamine activity-based probe, fluorescence polarization; inhibition, % at 5.96 µM; 1,600 tested, 66% active;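 active = mean inhibition over three repeats above a set limit taken from the earlier primary screen, cut at about 37% in these data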;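 note: inhibitors block probe binding so polarization drops and inhibition rises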
Of the large screens only hits and unclear results are named; the others gave an inactive call (follow-up assays come after a bar, where shown). The list is not random: actives were taken first. Their share in the collection is about 1.8%.

CCOC(=O)[C@@]12CN(C(=O)OC(C)(C)C)CC=C1N(Cc1ccc(OC)cc1)C(=O)[C@H]2CC(=O)NCCc1ccccc1OC	none (no result: HTRA1 inh, PME-1 primary, Fam108B inh, TCR-CD3 inh)
O=C(O)[C@H](O)[C@@H](O)C(=O)O	none
C#CCN(C[C@@H]1[C@@H](OC(=O)Nc2cccs2)[C@@H](OC(=O)Nc2cccs2)Cn2c(=O)n(CCCCCC)c(=O)n21)S(=O)(=O)c1ccc(C)cc1	none (no result: PME-1 primary, Fam108B inh)
CCOC(=O)N1CCN(S(=O)(=O)c2ccc(C(=O)Nc3sc4c(c3C(=O)OC)CCN(C)C4)cc2)CC1	HTRA1 inh 52.7 | HTRA1 inh conf 49.0
CC(=O)Nc1csc2ccccc12	none
CC(C)C[C@H]1CN(CCCC[C@H]2CNC(=O)C(=O)N2CCC2CCCCC2)C(=O)C(=O)N1CCc1ccccc1	none (no result: HTRA1 inh, PME-1 primary, Fam108B inh)
Cc1ccc(NC(=O)CN(C)C(=O)CSc2nc3ccccc3c(=O)n2CCO)cc1	none (no result: PME-1 primary, Fam108B inh)
CN(C)c1ccc(N=Cc2cccn2C)cc1	HTRA1 inh 42, ABHD4 inh 35 | HTRA1 inh conf inactive
CCCC(=O)NC(c1ccc2c(c1)OCO2)c1cc(Cl)c2cccnc2c1O (configuration not stated)	HTRA1 inh 62 (no result: ABHD4 inh, SIAE inh, TCR-CD3 inh) | HTRA1 inh conf 59
O=S1(=O)Nc2c(ccc3cccnc23)-c2ccccc21	HTRA1 inh 36 (no result: ABHD4 inh, SIAE inh, TCR-CD3 inh) | HTRA1 inh conf inactive
COc1cc(CNc2ccc(N3CCCC3)cc2)ccc1OCc1ccccc1F	HTRA1 inh 40.4 (no result: ABHD4 inh, SIAE inh, TCR-CD3 inh) | HTRA1 inh conf inactive
Nc1ccc(S(=O)(=O)NNC(=O)C(=O)NNc2ccccn2)cc1	none
OCCNCCOc1ccccc1-c1ccccc1	none
CC(/C=C/c1ccc(N(C)C)cc1)=N/N=C1/NC(=O)CC(C(=O)Nc2ccc(Cl)cc2)S1 (configuration not stated)	none
Oc1c(C(Nc2nccs2)c2ccc(C(F)(F)F)cc2)ccc2cccnc12 (configuration not stated)	HTRA1 inh 43.5 (no result: PME-1 primary, Fam108B inh) | HTRA1 inh conf 53.7
O=c1cc(CN2CCN(Cc3ccccc3)CC2)c2ccc(O)c(O)c2o1	HTRA1 inh 60.8 | HTRA1 inh conf 69.6
CC1CC(C)CN(CCCNC(=O)Cn2cccc2C(=O)c2ccccc2)C1 (configuration not stated)	none
C[C@@H]1CN([C@H](C)CO)C(=O)c2cc(Br)cnc2O[C@@H]1CN(C)Cc1ccc(-c2ccccc2)cc1	none (no result: PME-1 primary, Fam108B inh)
CC1Cc2ccccc2N1CC(=O)N(C)c1c(N)n(Cc2ccccc2)c(=O)[nH]c1=O (configuration not stated)	HTRA1 inh 43 (no result: Fam108B inh) | HTRA1 inh conf inactive
COC(=O)CCC(=O)OC1(C)C(=O)C2=CN(C3CCCC3)C(c3ccc(OC)cc3)=CC2=C(Br)C1=O (configuration not stated)	HTRA1 inh 61.0 | HTRA1 inh conf 52.4
CCCN(CCC)CC(O)Cn1cc(/C=C/C(=O)c2cccs2)c2ccccc21 (configuration not stated)	none
CCC(=O)NC(c1cccs1)c1ccc2cccnc2c1O (configuration not stated)	HTRA1 inh 41.4 | HTRA1 inh conf 46.0
COC(=O)[C@]12C[C@H](CC(=O)NCc3cccc(C(F)(F)F)c3)C(=O)N(Cc3ccc4c(c3)OCO4)C1=C[C@H](C(C)C)O[C@@H]2C1CC1	none (no result: HTRA1 inh, PME-1 primary, Fam108B inh, TCR-CD3 inh)
COc1ccc(/C=N/NC(=O)CNC(=O)c2ccncc2)cc1	none
C=CCn1c(C)cc(-c2csc(NC)n2)c1C	HTRA1 inh 42 (no result: PME-1 primary, Fam108B inh) | HTRA1 inh conf inactive
Oc1ccc2ccccc2c1C1Nc2cccc3cccc(c23)N1	HTRA1 inh 51.6 (no result: ABHD4 inh, SIAE inh, TCR-CD3 inh) | HTRA1 inh conf inactive
Cc1ccc(C(NC(=O)C(C)C)c2cc([N+](=O)[O-])c3cccnc3c2O)cc1 (configuration not stated)	HTRA1 inh 37 | HTRA1 inh conf 65
C=CCN1C=C2C(=O)C(C)(OC(=O)CCC(=O)OC)C(=O)C(Br)=C2C=C1c1ccc(OC)cc1 (configuration not stated)	HTRA1 inh 63.4 (no result: ABHD4 inh, SIAE inh, TCR-CD3 inh) | HTRA1 inh conf 43.3
COc1cc(/C=C/C(=O)c2ccc(NS(=O)(=O)c3ccc(C)cc3)cc2)ccc1OC(F)F	none
O=C1CCNc2cc3ccccc3cc21	HTRA1 inh 41 (no result: ABHD4 inh, SIAE inh, TCR-CD3 inh) | HTRA1 inh conf inactive
Oc1ccc(/C=N/N2CCN(C3c4ccccc4-c4ccccc43)CC2)cc1O	HTRA1 inh 38 | HTRA1 inh conf active
COc1ccc(-n2nnnc2SCC(=O)c2ccc(O)c(O)c2)cc1	HTRA1 inh 45.5 | HTRA1 inh conf 61.3
COCc1cc(C)nc(SCC(=O)c2ccc(O)c(O)c2)c1C#N	HTRA1 inh 60.6 | HTRA1 inh conf 50.1
CC(C)CC(=O)NC(c1cccs1)c1ccc2cccnc2c1O (configuration not stated)	HTRA1 inh 42.9 (no result: ABHD4 inh, SIAE inh, TCR-CD3 inh) | HTRA1 inh conf 38.3
NC(=O)Cn1c(=O)n(CCC(=O)Nc2ccc(F)cc2)c(=O)c2sccc21	none
COc1ccc(C(C)(O)c2nc(-c3cccc(C(C)C)c3)cs2)cc1 (configuration not stated)	none (no result: HTRA1 inh, PME-1 primary, Fam108B inh)
COc1ccc(-n2c(C)cc(-c3csc(N)n3)c2C)cc1	HTRA1 inh 39 | HTRA1 inh conf inactive
C[C@@H]1CN([C@H](C)CO)C(=O)CCCn2nncc2CO[C@H]1CN(C)CC1CC1	none (no result: HTRA1 inh, PME-1 primary, Fam108B inh)
CCN1CCN(S(=O)(=O)c2ccc(Cl)c(C(=O)Nc3ccccc3N3CCCC3)c2)CC1	none
CC1(C)CC(=O)C=C(c2cn[nH]n2)C1	none (no result: PME-1 primary, Fam108B inh)
CN(C)C1CCN(Cc2cc(COCc3ccccc3)c3cccnc3c2O)C1 (configuration not stated)	HTRA1 inh 54 (no result: ABHD4 inh, SIAE inh, PME-1 primary, Fam108B inh, TCR-CD3 inh) | HTRA1 inh conf 76
O=C(NCc1ccccn1)c1cccc(S(=O)(=O)N2CCCCC2)c1	none (no result: Fam108B inh)
O=C(O)C1=C2C(=O)Nc3cccc(c32)C2(C1)C(=O)Nc1ccccc12 (configuration not stated)	HTRA1 inh 37, ABHD4 inh 33 (no result: PME-1 primary, Fam108B inh) | HTRA1 inh conf inactive
COc1ccc(-c2nn(-c3ccccc3)cc2/C=N/N2C(=O)CSC2=S)cc1	HTRA1 inh 68 | HTRA1 inh conf 53
COc1ccc(C(=O)N(C)CC(=O)Nc2cccc(F)c2)cc1S(=O)(=O)NC1CCCC1	none
O=C(CCCC(=O)N/N=C\c1ccccn1)N/N=C\c1ccccn1	none
O=[N+]([O-])c1ccc(O)c(C=Nc2cccc3ccccc23)c1	none
COc1cc(CNc2ccc(N3CCCCC3)cc2)ccc1OCC(=O)NC(C)(C)C	HTRA1 inh 40.9 | HTRA1 inh conf inactive
O=C(OCCc1ccccc1)c1cc(O)c(O)c(O)c1	HTRA1 inh 56 | HTRA1 inh conf 87
CCCCC(CC)CN=C(N)NC(N)=NCCCCCCN=C(N)NC(N)=NCC(CC)CCCC (configuration not stated)	HTRA1 inh 55 (no result: ABHD4 inh, SIAE inh, TCR-CD3 inh) | HTRA1 inh conf 93

Bioassay records deposited in PubChem BioAssay by The Scripps Research Institute Molecular Screening Center.
